Experimental data from ChEMBL document CHEMBL4130549, “Synthesis and bioactivities study of new antibacterial peptide mimics: The dialkyl cationic amphiphiles” (Eur J Med Chem, 2018).
Active and inactive are the calls of the source. No cut-off for these calls is given here.

What was measured:
Staphylococcus aureus [1] = assay: Ratio of MBC for methicillin-resistant Staphylococcus aureus in presence of 50% plasma to MBC for methicillin-resistant Staphylococcus aureus; type: functional
Method in brief: (§1)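 MRSA at 10⁵ CFU/mL in 50% Mueller-Hinton broth plus 50% sheep serum, plasma or defibrinated whole blood. Serum and plasma were separated by centrifugation at 3,500 rpm for 10 min. Aqueous compound dilutions (512–4 µg/mL before mixing) were combined 1:3 with the suspension and incubated 20-24 h at 37 °C. Wells were plated on Mueller-Hinton agar for a further 20-24 h; MBC was taken as no colonies.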

Enterobacteriaceae [2] = assay: Antibacterial activity against NDM-1-producing Enterobacteriaceae isolate N2 after 16 to 20 hrs by broth microdilution method; type: functional
Method in brief: (§2)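 Broth microdilution per CLSI in cation-adjusted Mueller-Hinton broth; 4-6 h cultures (~10⁸ CFU/mL) diluted to ~10⁶ CFU/mL and mixed 1:1 with twofold dilutions of water-dissolved compound (256 to 0.5 µg/mL). Incubated 16-20 h at 37 °C; MIC read visually. Each concentration run in duplicate, whole experiment repeated at least twice. MRSA, KPC and NDM-1 strains were clinical isolates.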

Klebsiella pneumoniae [3] = assay: Antibacterial activity against carbapenemase-producing Klebsiella pneumoniae isolate K9 after 16 to 20 hrs by broth microdilution method; type: functional; method in brief: as §2
Staphylococcus aureus [4] = assay: Antibacterial activity against Staphylococcus aureus ATCC 29213 after 16 to 20 hrs by broth microdilution method; type: functional
Method in brief: (§3)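 CLSI broth microdilution in cation-adjusted Mueller-Hinton broth. A 4-6 h culture was diluted to about 10⁶ CFU/mL and mixed 1:1 with twofold compound dilutions (256–0.5 µg/mL before mixing) prepared from aqueous stocks. Plates were incubated at 37 °C for 16-20 h. Each concentration was tested in duplicate, and the experiment was repeated at least twice.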

Enterobacteriaceae [5] = assay: Antibacterial activity against NDM-1-producing Enterobacteriaceae isolate N3 after 16 to 20 hrs by broth microdilution method; type: functional; method in brief: as §2
Staphylococcus aureus [6] = assay: Bactericidal activity against Staphylococcus aureus after 20 to 24 hrs using compounds preincubated with 50% plasma for 3 to 6 hrs by broth microdilution method
Staphylococcus aureus [7] = assay: Antibacterial activity against methicillin-resistant Staphylococcus aureus isolate M6 after 16 to 20 hrs by broth microdilution method; type: functional; method in brief: as §3
Klebsiella pneumoniae [8] = assay: Antibacterial activity against carbapenemase-producing Klebsiella pneumoniae isolate K10 after 16 to 20 hrs by broth microdilution method; type: functional; method in brief: as §2
Salmonella enterica = assay: Antibacterial activity against Salmonella enterica after 16 to 20 hrs by broth microdilution method; type: functional; method in brief: as §2
Staphylococcus aureus [9] = assay: Antibacterial activity against methicillin-resistant Staphylococcus aureus isolate M2 after 16 to 20 hrs by broth microdilution method; type: functional; method in brief: as §3
Staphylococcus aureus [10] = assay: Antibacterial activity against methicillin-resistant Staphylococcus aureus isolate M10 after 16 to 20 hrs by broth microdilution method; type: functional; method in brief: as §3
Enterobacteriaceae [11] = assay: Antibacterial activity against NDM-1-producing Enterobacteriaceae isolate N1 after 16 to 20 hrs by broth microdilution method; type: functional; method in brief: as §2
Enterobacteriaceae [12] = assay: Antibacterial activity against NDM-1-producing Enterobacteriaceae isolate N9 after 16 to 20 hrs by broth microdilution method; type: functional; method in brief: as §2
Staphylococcus aureus [13] = assay: Antibacterial activity against methicillin-resistant Staphylococcus aureus after 16 to 20 hrs by broth microdilution method; type: functional; method in brief: as §3
Staphylococcus aureus [14] = assay: Antibacterial activity against methicillin-resistant Staphylococcus aureus isolate M4 after 16 to 20 hrs by broth microdilution method; type: functional; method in brief: as §3
Staphylococcus aureus [15] = assay: Induction of inner membrane permeabilization in Staphylococcus aureus ATCC 29213 at 20 ug/ml measured every 2 mins for 12 mins by propidium iodide staining based fluorescence assay; type: functional, organism-based
Method in brief: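 Mid-log cells (~10^8 CFU/mL) pre-incubated with propidium iodide (10 µM, 50 µL), 30 min for S. aureus and 40 min for E. coli. Fluorescence (ex 535/em 617 nm) read for 8 min, then compound added to 20 µg/mL final and monitored every 2 min for 12 min. Water-treated control.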

Klebsiella pneumoniae [16] = assay: Antibacterial activity against carbapenemase-producing Klebsiella pneumoniae isolate K6 after 16 to 20 hrs by broth microdilution method; type: functional; method in brief: as §2
Enterobacteriaceae [17] = assay: Antibacterial activity against NDM-1-producing Enterobacteriaceae isolate N10 after 16 to 20 hrs by broth microdilution method; type: functional; method in brief: as §2
Klebsiella pneumoniae [18] = assay: Antibacterial activity against carbapenemase-producing Klebsiella pneumoniae isolate K3 after 16 to 20 hrs by broth microdilution method; type: functional; method in brief: as §2
Staphylococcus aureus [19] = assay: Bactericidal activity against methicillin-resistant Staphylococcus aureus after 20 to 24 hrs by broth microdilution method; type: functional
Method in brief: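 For MBC, 20 µL from wells of the broth microdilution MIC plate showing little or no turbidity was plated on agar and incubated 20-24 h at 37 °C. MBC was the lowest concentration giving no colonies.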

Enterobacteriaceae [20] = assay: Antibacterial activity against NDM-1-producing Enterobacteriaceae isolate N5 after 16 to 20 hrs by broth microdilution method; type: functional; method in brief: as §2
Klebsiella pneumoniae [21] = assay: Antibacterial activity against carbapenemase-producing Klebsiella pneumoniae isolate K5 after 16 to 20 hrs by broth microdilution method; type: functional; method in brief: as §2
Staphylococcus aureus [22] = assay: Ratio of MBC for methicillin-resistant Staphylococcus aureus in presence of 50% serum to MBC for methicillin-resistant Staphylococcus aureus; type: functional; method in brief: as §1
Enterobacteriaceae [23] = assay: Antibacterial activity against NDM-1-producing Enterobacteriaceae after 16 to 20 hrs by broth microdilution method; type: functional; method in brief: as §2
Staphylococcus aureus [24] = assay: Antibacterial activity against methicillin-resistant Staphylococcus aureus isolate M5 after 16 to 20 hrs by broth microdilution method; type: functional; method in brief: as §3
Enterobacteriaceae [25] = assay: Antibacterial activity against NDM-1-producing Enterobacteriaceae isolate N8 after 16 to 20 hrs by broth microdilution method; type: functional; method in brief: as §2
Klebsiella pneumoniae [26] = assay: Antibacterial activity against carbapenemase-producing Klebsiella pneumoniae isolate K7 after 16 to 20 hrs by broth microdilution method; type: functional; method in brief: as §2
Staphylococcus aureus [27] = assay: Bactericidal activity against methicillin-resistant Staphylococcus aureus after 20 to 24 hrs in presence of 50% plasma by broth microdilution method; type: functional, organism-based; method in brief: as §1
Escherichia coli = assay: Antibacterial activity against Escherichia coli ATCC 25922 after 16 to 20 hrs by broth microdilution method; type: functional; method in brief: as §2
Staphylococcus aureus [28] = assay: Bactericidal activity against methicillin-resistant Staphylococcus aureus after 20 to 24 hrs in presence of 50% serum by broth microdilution method; type: functional, organism-based; method in brief: as §1
Enterobacteriaceae [29] = assay: Antibacterial activity against NDM-1-producing Enterobacteriaceae isolate N7 after 16 to 20 hrs by broth microdilution method; type: functional; method in brief: as §2
Enterococcus faecalis = assay: Antibacterial activity against Enterococcus faecalis after 16 to 20 hrs by broth microdilution method; type: functional; method in brief: as §2
Staphylococcus aureus [30] = assay: Induction of cytoplasmic membrane depolarization in Staphylococcus aureus ATCC 29213 at 20 ug/ml measured every 2 mins for 12 mins by diSC35 staining based fluorescence assay; type: functional, organism-based
Method in brief: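 Mid-log cells (4–6 h) pelleted, washed and resuspended (~10^8 CFU/mL) in PBS for S. aureus, or in 5 mM HEPES, 5 mM glucose and 100 mM KCl (1:1:1) for E. coli. Preloaded with diSC35 (10 µM, 50 µL), 30 min for S. aureus and 40 min plus EDTA (200 µM, 50 µL) for E. coli. Baseline read 8 min (ex 622/em 670 nm), then compound added to 20 µg/mL final and read every 2 min for 12 min. Water control.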

Enterobacteriaceae [31] = assay: Antibacterial activity against NDM-1-producing Enterobacteriaceae isolate N6 after 16 to 20 hrs by broth microdilution method; type: functional; method in brief: as §2
Staphylococcus aureus [32] = assay: Antibacterial activity against methicillin-resistant Staphylococcus aureus isolate M1 after 16 to 20 hrs by broth microdilution method; type: functional; method in brief: as §3

SMILES | Ratio (Staphylococcus aureus [1]) | MIC (Enterobacteriaceae [2]) | MIC (Klebsiella pneumoniae [3]) | MIC (Staphylococcus aureus [4]) | MIC (Enterobacteriaceae [5]) | MBC (Staphylococcus aureus [6]) | MIC (Staphylococcus aureus [7]) | MIC (Klebsiella pneumoniae [8]) | MIC (Salmonella enterica) | MIC (Staphylococcus aureus [9]) | MIC (Staphylococcus aureus [10]) | MIC (Enterobacteriaceae [11]) | MIC (Enterobacteriaceae [12]) | MIC (Staphylococcus aureus [13]) | MIC (Staphylococcus aureus [14]) | Activity (Staphylococcus aureus [15]) | MIC (Klebsiella pneumoniae [16]) | MIC (Enterobacteriaceae [17]) | MIC (Klebsiella pneumoniae [18]) | MBC (Staphylococcus aureus [19]) | other results
CCCCCCCCN(CCCCCCCC)C(=O)[C@@H](N)CCCCN.Cl.Cl | 2 - 4 | 8 mg/L | 2 mg/L | 2 mg/L | 8 mg/L | 16 mg/L | 0.5 mg/L | 2 mg/L | 4 mg/L | 1 mg/L | 0.5 mg/L | 8 mg/L | 8 mg/L | 0.5 mg/L | 1 mg/L | Active | 2 mg/L | 8 mg/L | 2 mg/L | 4 to 8 mg/L | MIC (Enterobacteriaceae [20]): 4 mg/L; MIC (Klebsiella pneumoniae [21]): 2 mg/L; Ratio (Staphylococcus aureus [22]): 1 - 2; MIC (Enterobacteriaceae [23]): 4 mg/L; MIC (Staphylococcus aureus [24]): 1 mg/L; MIC (Enterobacteriaceae [25]): 8 mg/L; MIC (Klebsiella pneumoniae [26]): 2 mg/L; Activity (Staphylococcus aureus [27]): Active; MIC (Escherichia coli): 2 mg/L; Activity (Staphylococcus aureus [28]): Active; MIC (Enterobacteriaceae [29]): 8 mg/L; MIC (Enterococcus faecalis): 2 mg/L; Activity (Staphylococcus aureus [30]): Active; MIC (Enterobacteriaceae [31]): 4 mg/L; MIC (Staphylococcus aureus [32]): 1 mg/L
CCCCCCCCCCN(CCCCCCCCCC)C(=O)[C@@H](N)CCCN=C(N)N.Cl.Cl.Cl | 2 - 4 | 4 mg/L | 4 mg/L | 2 mg/L | 4 mg/L | 16 mg/L | 2 mg/L | 4 mg/L | 4 mg/L | 1 mg/L | 2 mg/L | 4 mg/L | 8 mg/L | 2 mg/L | 2 mg/L | Active | 4 mg/L | 8 mg/L | 4 mg/L | 4 to 8 mg/L | MIC (Enterobacteriaceae [20]): 4 mg/L; MIC (Klebsiella pneumoniae [21]): 4 mg/L; Ratio (Staphylococcus aureus [22]): 1 - 2; MIC (Enterobacteriaceae [23]): 4 mg/L; MIC (Staphylococcus aureus [24]): 2 mg/L; MIC (Enterobacteriaceae [25]): 4 mg/L; MIC (Klebsiella pneumoniae [26]): 4 mg/L; Activity (Staphylococcus aureus [27]): Active; MIC (Escherichia coli): 8 mg/L; Activity (Staphylococcus aureus [28]): Active; MIC (Enterobacteriaceae [29]): 4 mg/L; MIC (Enterococcus faecalis): 2 mg/L; Activity (Staphylococcus aureus [30]): Active; MIC (Enterobacteriaceae [31]): 4 mg/L; MIC (Staphylococcus aureus [32]): 2 mg/L
CCCCCCCCN(CCCCCCCC)C(=O)[C@@H](N)CCCN=C(N)N.Cl.Cl.Cl | 2 - 4 | 8 mg/L | 8 mg/L | 1 mg/L | 8 mg/L | 16 mg/L | 0.5 mg/L | 4 mg/L | 8 mg/L | 1 mg/L | 0.5 mg/L | 8 mg/L | 8 mg/L | 0.5 mg/L | 1 mg/L | Active | 8 mg/L | 8 mg/L | 4 mg/L | 4 to 8 mg/L | MIC (Enterobacteriaceae [20]): 4 mg/L; MIC (Klebsiella pneumoniae [21]): 8 mg/L; Ratio (Staphylococcus aureus [22]): 1 - 2; MIC (Enterobacteriaceae [23]): 4 mg/L; MIC (Staphylococcus aureus [24]): 1 mg/L; MIC (Enterobacteriaceae [25]): 4 mg/L; MIC (Klebsiella pneumoniae [26]): 8 mg/L; Activity (Staphylococcus aureus [27]): Active; MIC (Escherichia coli): 2 mg/L; Activity (Staphylococcus aureus [28]): Active; MIC (Enterobacteriaceae [29]): 4 mg/L; MIC (Enterococcus faecalis): 2 mg/L; Activity (Staphylococcus aureus [30]): Active; MIC (Enterobacteriaceae [31]): 4 mg/L; MIC (Staphylococcus aureus [32]): 1 mg/L
